# Bioassay records deposited in PubChem by SRMLSC.
# PostGolgi yeast = phenotypic screen on post-Golgi transport, primary screen. post-Golgi transport phenotypic cell assay. inhibition, % at 10 µM. 98,000 tested, 0.9% active;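 further: yeast cells grown in 1536-well plates; yeast grown about 18 h at 30C before absorbance read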
# Yeast life ext = compounds extending yeast replicative lifespan, primary screen, S. cerevisiae, OD615. S. cerevisiae growth with nicotinamide; deaD strain in restrictive glucose medium. inhibition of the nicotinamide effect, % at 10 µM. 130,000 tested, 0.68% active. AID 775, 2007;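 active means inhibition above a set limit, placed 3 SD over the median of all compounds, cut at about 26% in these data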;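 further: 0% = nicotinamide-treated wells and 100% = cells grown without nicotinamide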
#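 Material: Modified budding yeast, DeaD strain | Medium: Restrictive glucose medium | Probe or stimulus: 1.5 mM nicotinamide | Dosing: Single dose 10 µM compound, 0.25% DMSO | Times: 48 h at 30 °C | Technique: OD615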
# PostGolgi ctrl = growth inhibition of yeast control strain, primary screen, counter-screen for post-Golgi transport modulator project | efflux-deficient yeast background strain, growth absorbance A615, 16 h | inhibition, % at 10 µM | 98,000 tested, 5% active | AID 738, 2007
# BB579 growth dn = growth inhibitors of yeast BB579 in restrictive medium, primary screen, yeast lifespan-shortening project, S. cerevisiae; OD615, 48 h; inhibition, % at 10 µM; 140,000 tested, 0.51% active;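 active means inhibition above a set limit, 3 SD over the mean compound inhibition, cut at about 44% in these data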
#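 Assay system: S. cerevisiae DeaD strain BB579 yeast. Medium: CSMM-D restrictive synthetic medium containing dextrose (glucose). Times: 4 h cell preincubation, 48 h compound exposure, 30 °C humidified. Signal: OD615 turbidity measurement. Benchmarks: positive control amphotericin B 10 µg/mL.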
# * hit, by the source's call; . = not tested or not shown. This excerpt belongs to a sample that is enriched for hits. Unless noted, no stated cut-off is given here; in the data, active means inhibition above about 30%; inactive means the rest.
SMILES,PostGolgi yeast,Yeast life ext,PostGolgi ctrl,BB579 growth dn
CC(=O)c1ccc(N2CCC(c3cc(-c4ccc(Cl)cc4Cl)n[nH]3)CC2)c([N+](=O)[O-])c1,15,-17,4,-46
O=C(Cc1ccc(Br)cc1)NC1CCCCC1,7,5,6,-20
Cc1nc2c(C(=O)NCc3ccc4c(c3)OCO4)c[nH]n2c(=O)c1Cl,-7,-17,-2,-12
CC1(C(=O)NCc2ccccn2)C=CCN1C(=O)c1ccccc1 (centres undefined),.,9,.,-17
CC1=C(C(=O)Nc2cc(-c3cccc(F)c3)[nH]n2)C2(CCCCC2)OC1=O,2,-7,32*,-59
COC(=O)N/N=C\c1ccc(-c2cc(Cl)c(Cl)cc2Cl)o1,.,-6,.,-23
Cc1nnc(SCC(=O)NNC(=O)CC#N)[nH]c1=O,.,2,.,1
Cc1ccc(C(=O)/C=C/c2cn(CN3CCN(C)CC3)c3ccccc23)cc1,-2,-14,41*,73*
O=C(NCCCn1ccnc1)c1cc2cc([N+](=O)[O-])ccc2oc1=O,.,5,.,-27
CC(=O)c1ccc(NC2=C(N3CCOCC3)C(=O)c3ccccc3C2=O)cc1,1,0,34*,-50
Cc1ccc(OCc2nnc(SCc3ccc(C#N)cc3)n2-c2ccc(C)cc2)cc1,-2,1,39*,-29
CC(=O)N(/N=C1\Sc2ccccc2C1=O)c1ccccc1C,7,-10,33*,-51
CNC(=S)N1N=C(c2ccc(OC)cc2)CC1c1ccc(N(C)C)cc1 (centres undefined),-3,-22,3,-33
CC1CCCC(C)N1C(=O)Cn1cc(/C=C2/C(=O)Nc3ccccc32)c2ccccc21 (centres undefined),0,-4,82*,-19
COC(=O)C1=C(C)NC(C)=C(C(=O)OCCN(C)Cc2ccccc2)C1c1cccc([N+](=O)[O-])c1 (centres undefined),.,11,.,-45
O=C1CC(c2cccc(Br)c2)c2cc3c(cc2N1)CCC3 (centres undefined),19,-7,90*,-27
COc1cc(/C=C2/SC(=O)N(Cc3ccccc3)C2=O)ccc1OCc1ccncc1,0,-20,19,-39
CCOC(=O)Nc1cc(=O)c2ccccc2o1,-6,-23,43*,-39
COC(=O)c1cc2sccc2n1CC(=O)N1CCCc2ccccc21,11,6,14,-39
CCOc1ccc(Cl)cc1CN1CCOCC1,-7,4,13,-31
CC/C(=N\NC(=S)Nc1cc(C)ccc1C)c1ccc(OC(F)F)cc1,.,-1,.,14
CCOCCn1c(SCCc2ccccc2)nc2c1c(=O)[nH]c(=O)n2C,-1,-4,16,-5
CN(Cc1ccccc1)C(=O)CSc1nc2ccccc2c(=O)n1Cc1ccco1,7,0,56*,-33
O=C1CN(C(=O)c2cccs2)c2ccccc2N1,-4,-11,33*,-25
COCn1c(-c2ccc(OC)cc2)nc2ccccc21,.,.,.,-55
SMILES,PostGolgi yeast,Yeast life ext,PostGolgi ctrl,BB579 growth dn
O=C(CSc1nnc(-c2cccnc2)s1)Nc1ccc(C(=O)O)cc1,.,-2,.,-40
Cc1cc(Oc2ccc(C#N)cc2)nc(NCc2ccccc2)n1,4,-3,31*,-28
Nc1ccc(SC(F)(F)F)cc1C(=O)c1ccccc1,-8,-21,16,57*
CC(/C=C1\SC(=O)N(CC(=O)Nc2cccc(O)c2)C1=O)=C\c1ccccc1,0,-15,31*,-58
O=C(Nc1ccc2c(c1)OCCO2)C1CCCN(S(=O)(=O)Cc2ccccc2)C1 (centres undefined),3,-15,-1,-17
O=c1c2cccc3c2c(nn1CN1CCOCC1)-c1ccccc1-3,41*,-19,2,93*
CSC1=NSC2=NC(=O)/C(=C/c3coc4ccccc4c3=O)C(=N)N12,.,8,.,68*
CC(C)CN=C(NS(=O)(=O)c1ccccc1)C(Cl)(Cl)Cl,.,44*,.,-27
Cn1c(=O)c(NCCO)c2c3c(cccc31)C(=O)c1ccccc1-2,7,1,6,-39
COc1ccccc1N1CCN(C(=O)c2ccc(C(C)(C)C)cc2)CC1,-2,10,36*,15
CO/N=C(\c1nonc1N)N1CCN(c2ccc([N+](=O)[O-])cc2Cl)CC1,0,-14,32*,-47
Cc1ccc2ccc(C(Nc3ccccn3)c3ccccc3)c(O)c2n1 (centres undefined),-9,-4,8,-57
O=C(COn1nnc2ccc(Cl)cc21)NC12CC3CC(CC(C3)C1)C2,6,-2,52*,-10
COC(=O)c1ccc(-n2nnnc2SCC(=O)Nc2ccccc2C(=O)OC)cc1,25,-9,37*,-24
CCC(=O)c1ccc(N2CCCC2)c(F)c1,.,.,.,-6
Nn1c(Nc2ccccc2)nc2ccccc2c1=O,0,-8,2,4
Cc1ccc(Oc2ccc(-c3nnc(-c4ccccc4)o3)cc2[N+](=O)[O-])cc1C,.,-2,.,-26
CCOC(=O)N1CCN(C(=O)C2CCCN(c3nc4ccc(OCC)cc4s3)C2)CC1 (centres undefined),-3,-8,6,-21
COc1ccc(OC)c(-c2cc(C3CCN(c4cc(Cl)nc(N)n4)CC3)[nH]n2)c1,-4,-4,34*,-56
COc1ccccc1OCC(=O)c1[nH]c(C)c(C(C)=O)c1C,2,-9,2,-19
NC(=O)c1ccsc1NC(=O)c1nc(-c2ccccc2)n(-c2ccccc2)n1,73*,-10,11,-40
Cc1cc(CN2CCN(CCC#N)CC2)c(O)c(C2(C)CCCCC2)c1,-2,-6,59*,-39
Cc1ccc(C(=O)O/N=C/c2c(N3CCOCC3)n(C)c3ccccc23)cc1,16,-8,32*,64*
COc1ccc(Cn2nnnc2C(c2cc3cccc(C)c3[nH]c2=O)N2CCOCC2)cc1 (centres undefined),2,-15,34*,-13
O=C(CCCOc1ccc(Cl)cc1Cl)N1CCN(c2ccccn2)CC1,-8,-8,52*,-57
SMILES,PostGolgi yeast,Yeast life ext,PostGolgi ctrl,BB579 growth dn
Cc1ccc(S(=O)(=O)Cc2ccc(C(=O)N3CCN(c4cc(C)ccc4C)CC3)o2)cc1,-2,-5,37*,-20
O=C(Nc1cccc(-c2nnc(-c3ccccc3)o2)c1)c1ccc(Br)o1,-6,-6,38*,-32
CCCCNC(=S)N/N=C/c1ccc(OCC(=O)Nc2c(C)cc(C)cc2C)c(OC)c1,.,3,.,-24
COc1ccc2[nH]c3c(Cl)ncnc3c2c1,.,-8,.,56*
COc1ccccc1CN(Cc1nc2ccccc2c(=O)[nH]1)C(=O)Nc1cccc(C)c1,-2,66*,20,6
CCOc1ccc(C(=O)CN2CCN(S(=O)(=O)c3ccc(Cl)cc3)CC2)cc1,1,3,32*,-36
O=C(c1ccccc1)c1c[nH]cc1-c1ccccc1,.,.,.,-50
C=CCn1c(SCc2c(C(=O)OC)sc(N)c2C(=O)OC)nnc1-c1ccc(Br)cc1,11,-8,20,-51
CCOC(=O)c1nnn(-c2nonc2N)c1CSc1ccc(C)cc1,7,0,33*,-2
